# Measurements: ChEMBL document CHEMBL1140069, “In vitro antifungal activity of polyfunctionalized 2-(hetero)arylquinolines prepared through imino Diels-Alder reactions” (2008)
# Legend:
# Type in all cases: functional
# Candida albicans = assay: Antifungal activity against Candida albicans ATCC 10231 after 48 hrs by broth microdilution technique; settings: ATCC 10231, 48 h
# In short: (§1)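 CLSI broth microdilution: M-27 A2 for yeasts and M-38 A for filamentous fungi. Medium is RPMI-1640 buffered to pH 7.0 with MOPS. Compound is diluted twofold from 250 to 0.98, final DMSO ≤2%. Inoculum is 1–5 × 10³ CFU/mL. Plates are incubated at 35 °C in a moist, dark chamber and read visually at 48 h. MIC100 is the lowest concentration giving total growth inhibition versus drug-free control.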
# Trichophyton rubrum [1] = assay: Antifungal activity against Trichophyton rubrum C136 isolate; settings: read-out: MIC100
# Saccharomyces cerevisiae = assay: Antifungal activity against Saccharomyces cerevisiae ATCC 9763 after 48 hrs by broth microdilution technique; settings: ATCC 9763, 48 h; in short: as §1
# [2] = system: Trichophyton mentagrophytes; assay: Antifungal activity against Trichophyton mentagrophytes C943 isolate; settings: read-out: MIC100
# Trichophyton rubrum [3] = assay: Antifungal activity against Trichophyton rubrum C135 isolate; settings: read-out: MIC100
# [4] = system: Trichophyton mentagrophytes; assay: Antifungal activity against Trichophyton mentagrophytes ATCC 9972 after 48 hrs by broth microdilution technique; settings: ATCC 9972, 48 h; in short: as §1
# Aspergillus niger = assay: Antifungal activity against Aspergillus niger ATCC 9029 after 48 hrs by broth microdilution technique; settings: ATCC 9029, 48 h; in short: as §1
# [5] = system: Trichophyton mentagrophytes; assay: Antifungal activity against Trichophyton mentagrophytes C364 isolate; settings: read-out: MIC100
# Trichophyton rubrum [6] = assay: Antifungal activity against Trichophyton rubrum C133 isolate; settings: read-out: MIC100
# [7] = system: Trichophyton mentagrophytes; assay: Antifungal activity against Trichophyton mentagrophytes C131 isolate; settings: read-out: MIC100
# Aspergillus flavus = assay: Antifungal activity against Aspergillus flavus ATCC 9170 after 48 hrs by broth microdilution technique; settings: ATCC 9170, 48 h; in short: as §1
# Trichophyton rubrum [8] = assay: Antifungal activity against Trichophyton rubrum C137 isolate; settings: read-out: MIC100
# Trichophyton rubrum [9] = assay: Antifungal activity against Trichophyton rubrum C110 after 48 hrs by broth microdilution technique; in short: as §1
# Aspergillus fumigatus = assay: Antifungal activity against Aspergillus fumigatus ATTC 26934 after 48 hrs by broth microdilution technique; in short: as §1
# Cryptococcus neoformans = assay: Antifungal activity against Cryptococcus neoformans ATCC 32264 after 48 hrs by broth microdilution technique; settings: ATCC 32264, 48 h; in short: as §1
# Nannizzia gypsea = assay: Antifungal activity against Microsporum gypseum C115 after 48 hrs by broth microdilution technique; in short: as §1
# [10] = system: Trichophyton mentagrophytes; assay: Antifungal activity against Trichophyton mentagrophytes C539 isolate; settings: read-out: MIC100
# [11] = system: Trichophyton mentagrophytes; assay: Antifungal activity against Trichophyton mentagrophytes C132 isolate; settings: read-out: MIC100
MIC (Candida albicans),MIC (Trichophyton rubrum [1]),MIC (Saccharomyces cerevisiae),MIC [2],MIC (Trichophyton rubrum [3]),MIC [4],MIC (Aspergillus niger),MIC [5],MIC (Trichophyton rubrum [6]),MIC [7],MIC (Aspergillus flavus),MIC (Trichophyton rubrum [8]),MIC (Trichophyton rubrum [9]; read-out: MIC),MIC (Trichophyton rubrum [9]; read-out: MIC100),MIC (Aspergillus fumigatus),MIC (Cryptococcus neoformans),MIC (Nannizzia gypsea),MIC [10],MIC [11],Structure (SMILES)
> 250 µg/mL,7.8 µg/mL,> 250 µg/mL,7.8 µg/mL,7.8 µg/mL,12.5 µg/mL,> 250 µg/mL,7.8 µg/mL,15.6 µg/mL,15.6 µg/mL,> 250 µg/mL,7.8 µg/mL,12.5 µg/mL,7.8 µg/mL,> 250 µg/mL,> 250 µg/mL,12.5 µg/mL,7.8 µg/mL,7.8 µg/mL,Cc1cc(-c2ccncc2)nc2c(C(C)C)cccc12
> 250 µg/mL,7.8 µg/mL,> 250 µg/mL,7.8 µg/mL,7.8 µg/mL,12.5 µg/mL,> 250 µg/mL,7.8 µg/mL,15.6 µg/mL,31.2 µg/mL,> 250 µg/mL,7.8 µg/mL,12.5 µg/mL,7.8 µg/mL,> 250 µg/mL,> 250 µg/mL,12.5 µg/mL,7.8 µg/mL,7.8 µg/mL,Cc1cc(-c2ccncc2)nc2c(C)cccc12
